Reference: ChEMBL document CHEMBL2086304, “Synthesis and in vitro antimycobacterial and isocitrate lyase inhibition properties of novel 2-methoxy-2'-hydroxybenzanilides, their thioxo analogues and benzoxazoles” (Eur J Med Chem, 2012)
In brackets after ≈: the same amount, converted by molar mass.

Test system: Mycobacterium tuberculosis
Assay: Antimycobacterial activity against Mycobacterium tuberculosis 331/88 after 14 days by micromethod
Assay type: functional
Settings: 331/88, 336 h
How it was run: (§1)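 Inocula: M. tuberculosis My 331/88 at 10^-3 dilution, M. avium My 330/88 at 10^-5, M. kansasii My 235/80 and clinical isolate 6509/96 at 10^-4. Compounds added in DMSO at 1000 down to 0.5 (twofold series). Read at 14 and 21 days, plus 7 days for M. kansasii. MIC taken as lowest concentration inhibiting growth.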

Compared with COc1cc(Cl)ccc1-c1nc2ccc(Cl)cc2o1, COc1ccc(Cl)cc1-c1nc2cc(Br)ccc2o1 is 2-fold higher in MIC: 125 µM (≈ 36.8 µg/mL) for the first, 250 µM (≈ 84.6 µg/mL) for the second.

First: COc1ccc(Cl)cc1C(=O)Nc1cc(Cl)c(Cl)cc1OC(=O)c1cc(Cl)ccc1OC
Second: COc1ccc(Cl)cc1C(=O)Nc1ccc(C(F)(F)F)cc1O
The MIC of the first is 62-fold lower: 8 µM (≈ 4.12 µg/mL) for the first, 500 µM (≈ 173 µg/mL) for the second.

Molecule COc1cc(Cl)ccc1C(=S)Nc1ccc(C(F)(F)F)cc1O has an MIC of 32 µM (≈ 11.6 µg/mL).

Test system: Mycobacterium tuberculosis
Assay: Antimycobacterial activity against Mycobacterium tuberculosis 331/88 after 21 days by micromethod
Assay type: functional
Settings: 331/88, 504 h
How it was run: as §1

Compared with COc1cc(Cl)ccc1-c1nc2ccc(Cl)cc2o1, COc1ccc(Cl)cc1-c1nc2cc(Br)ccc2o1 is 2-fold higher in MIC: 125 µM (≈ 36.8 µg/mL) for the first, 250 µM (≈ 84.6 µg/mL) for the second.

Compared with COc1ccc(Cl)cc1C(=O)Nc1cc(Cl)c(Cl)cc1OC(=O)c1cc(Cl)ccc1OC, COc1ccc(Cl)cc1C(=O)Nc1ccc(C(F)(F)F)cc1O is 62-fold higher in MIC: 8 µM (≈ 4.12 µg/mL) for the first, 500 µM (≈ 173 µg/mL) for the second.

COc1cc(Cl)ccc1C(=S)Nc1ccc(C(F)(F)F)cc1O gave an MIC of 62.5 µM (≈ 22.6 µg/mL).

Test system: Mycobacterium avium
Assay: Antimycobacterial activity against isoniazid resistance Mycobacterium avium 330/88 after 14 days by micromethod
Assay type: functional
Settings: 330/88, 336 h
How it was run: as §1

First: COc1cc(Cl)ccc1-c1nc2ccc(Cl)cc2o1
Second: COc1ccc(Cl)cc1-c1nc2cc(Br)ccc2o1
The MIC of the first is 4-fold lower: 62.5 µM (≈ 18.4 µg/mL) for the first, 250 µM (≈ 84.6 µg/mL) for the second.

COc1ccc(Cl)cc1C(=O)Nc1cc(Cl)c(Cl)cc1OC(=O)c1cc(Cl)ccc1OC and COc1ccc(Cl)cc1C(=O)Nc1ccc(C(F)(F)F)cc1O are the same in MIC: 62.5 µM (≈ 32.2 µg/mL) for the first, 62.5 µM (≈ 21.6 µg/mL) for the second.

With COc1cc(Cl)ccc1C(=S)Nc1ccc(C(F)(F)F)cc1O the MIC was 62.5 µM (≈ 22.6 µg/mL).

Test system: Mycobacterium avium
Assay: Antimycobacterial activity against isoniazid resistance Mycobacterium avium 330/88 after 21 days by micromethod
Assay type: functional
Settings: 330/88, 504 h
How it was run: as §1

First: COc1cc(Cl)ccc1-c1nc2ccc(Cl)cc2o1
Second: COc1ccc(Cl)cc1-c1nc2cc(Br)ccc2o1
The MIC of the first is 4-fold lower: 62.5 µM (≈ 18.4 µg/mL) for the first, 250 µM (≈ 84.6 µg/mL) for the second.

COc1ccc(Cl)cc1C(=O)Nc1cc(Cl)c(Cl)cc1OC(=O)c1cc(Cl)ccc1OC and COc1ccc(Cl)cc1C(=O)Nc1ccc(C(F)(F)F)cc1O are the same in MIC: 62.5 µM (≈ 32.2 µg/mL) for the first, 62.5 µM (≈ 21.6 µg/mL) for the second.

With COc1cc(Cl)ccc1C(=S)Nc1ccc(C(F)(F)F)cc1O the MIC was 62.5 µM (≈ 22.6 µg/mL).

Test system: Mycobacterium kansasii
Assay: Antimycobacterial activity against Mycobacterium kansasii 6509/96 clinical isolate after 7 days by micromethod
Assay type: functional
Settings: 6509/96, 168 h
How it was run: as §1

Compared with COc1cc(Cl)ccc1-c1nc2ccc(Cl)cc2o1, COc1ccc(Cl)cc1-c1nc2cc(Br)ccc2o1 is 4-fold higher in MIC: 62.5 µM (≈ 18.4 µg/mL) for the first, 250 µM (≈ 84.6 µg/mL) for the second.

First: COc1ccc(Cl)cc1C(=O)Nc1cc(Cl)c(Cl)cc1OC(=O)c1cc(Cl)ccc1OC
Second: COc1ccc(Cl)cc1C(=O)Nc1ccc(C(F)(F)F)cc1O
The MIC of the first is 62-fold lower: 4 µM (≈ 2.06 µg/mL) for the first, 250 µM (≈ 86.4 µg/mL) for the second.

In the case of COc1cc(Cl)ccc1C(=S)Nc1ccc(C(F)(F)F)cc1O, the MIC is reported as 32 µM (≈ 11.6 µg/mL).

Test system: Mycobacterium kansasii
Assay: Antimycobacterial activity against isoniazid resistance Mycobacterium kansasii 225/80 after 7 days by micromethod
Assay type: functional
Settings: 225/80, 168 h

Compared with COc1cc(Cl)ccc1-c1nc2ccc(Cl)cc2o1, COc1ccc(Cl)cc1-c1nc2cc(Br)ccc2o1 is 4-fold higher in MIC: 62.5 µM (≈ 18.4 µg/mL) for the first, 250 µM (≈ 84.6 µg/mL) for the second.

For COc1ccc(Cl)cc1C(=O)Nc1cc(Cl)c(Cl)cc1OC(=O)c1cc(Cl)ccc1OC, the MIC was 4 µM (≈ 2.06 µg/mL).

Test system: Mycobacterium kansasii
Assay: Antimycobacterial activity against isoniazid resistance Mycobacterium kansasii 225/80 after 14 days by micromethod
Assay type: functional
Settings: 225/80, 336 h

First: COc1cc(Cl)ccc1-c1nc2ccc(Cl)cc2o1
Second: COc1ccc(Cl)cc1-c1nc2cc(Br)ccc2o1
The MIC of the first is 4-fold lower: 62.5 µM (≈ 18.4 µg/mL) for the first, 250 µM (≈ 84.6 µg/mL) for the second.

Going from COc1ccc(Cl)cc1C(=O)Nc1cc(Cl)c(Cl)cc1OC(=O)c1cc(Cl)ccc1OC to COc1ccc(Cl)cc1C(=O)Nc1ccc(C(F)(F)F)cc1O, the MIC rises from 8 µM (≈ 4.12 µg/mL) to 250 µM (≈ 86.4 µg/mL) (31-fold).

Molecule COc1cc(Cl)ccc1C(=S)Nc1ccc(C(F)(F)F)cc1O has an MIC of 62.5 µM (≈ 22.6 µg/mL).

Test system: Mycobacterium kansasii
Assay: Antimycobacterial activity against isoniazid resistance Mycobacterium kansasii 225/80 after 21 days by micromethod
Assay type: functional
Settings: 225/80, 504 h

Going from COc1cc(Cl)ccc1-c1nc2ccc(Cl)cc2o1 to COc1ccc(Cl)cc1-c1nc2cc(Br)ccc2o1, the MIC rises from 62.5 µM (≈ 18.4 µg/mL) to 250 µM (≈ 84.6 µg/mL) (4-fold).

Compared with COc1ccc(Cl)cc1C(=O)Nc1cc(Cl)c(Cl)cc1OC(=O)c1cc(Cl)ccc1OC, COc1ccc(Cl)cc1C(=O)Nc1ccc(C(F)(F)F)cc1O is 31-fold higher in MIC: 8 µM (≈ 4.12 µg/mL) for the first, 250 µM (≈ 86.4 µg/mL) for the second.

With COc1cc(Cl)ccc1C(=S)Nc1ccc(C(F)(F)F)cc1O the MIC was 62.5 µM (≈ 22.6 µg/mL).

Test system: Mycobacterium kansasii
Assay: Antimycobacterial activity against Mycobacterium kansasii 6509/96 clinical isolate after 14 days by micromethod
Assay type: functional
Settings: 6509/96, 336 h
How it was run: as §1

Going from COc1cc(Cl)ccc1-c1nc2ccc(Cl)cc2o1 to COc1ccc(Cl)cc1-c1nc2cc(Br)ccc2o1, the MIC rises from 62.5 µM (≈ 18.4 µg/mL) to 250 µM (≈ 84.6 µg/mL) (4-fold).

Going from COc1ccc(Cl)cc1C(=O)Nc1cc(Cl)c(Cl)cc1OC(=O)c1cc(Cl)ccc1OC to COc1ccc(Cl)cc1C(=O)Nc1ccc(C(F)(F)F)cc1O, the MIC rises from 8 µM (≈ 4.12 µg/mL) to 250 µM (≈ 86.4 µg/mL) (31-fold).

Work on COc1cc(Cl)ccc1C(=S)Nc1ccc(C(F)(F)F)cc1O yielded an MIC of 62.5 µM (≈ 22.6 µg/mL).

Test system: Mycobacterium kansasii
Assay: Antimycobacterial activity against Mycobacterium kansasii 6509/96 clinical isolate after 21 days by micromethod
Assay type: functional
Settings: 6509/96, 504 h
How it was run: as §1

First: COc1cc(Cl)ccc1-c1nc2ccc(Cl)cc2o1
Second: COc1ccc(Cl)cc1-c1nc2cc(Br)ccc2o1
The MIC of the first is 4-fold lower: 62.5 µM (≈ 18.4 µg/mL) for the first, 250 µM (≈ 84.6 µg/mL) for the second.

Compared with COc1ccc(Cl)cc1C(=O)Nc1cc(Cl)c(Cl)cc1OC(=O)c1cc(Cl)ccc1OC, COc1ccc(Cl)cc1C(=O)Nc1ccc(C(F)(F)F)cc1O is 31-fold higher in MIC: 8 µM (≈ 4.12 µg/mL) for the first, 250 µM (≈ 86.4 µg/mL) for the second.

In the case of COc1cc(Cl)ccc1C(=S)Nc1ccc(C(F)(F)F)cc1O, the MIC is reported as 62.5 µM (≈ 22.6 µg/mL).

Molecular target: T1, Isocitrate lyase (Mycobacterium tuberculosis) (UniProt P9WKK7)
T1 sequence (whole entry): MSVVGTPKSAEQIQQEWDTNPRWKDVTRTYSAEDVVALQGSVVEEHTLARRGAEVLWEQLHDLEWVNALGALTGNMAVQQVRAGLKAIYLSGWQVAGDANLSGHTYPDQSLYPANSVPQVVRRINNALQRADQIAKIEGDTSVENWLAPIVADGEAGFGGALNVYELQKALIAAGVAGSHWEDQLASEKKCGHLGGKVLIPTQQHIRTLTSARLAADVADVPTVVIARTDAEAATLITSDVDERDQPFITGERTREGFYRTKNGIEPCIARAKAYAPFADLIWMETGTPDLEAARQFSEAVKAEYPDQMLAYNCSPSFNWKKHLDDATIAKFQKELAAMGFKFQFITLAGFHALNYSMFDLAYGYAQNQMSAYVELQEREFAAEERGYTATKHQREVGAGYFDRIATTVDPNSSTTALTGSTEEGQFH
Assay: Inhibition of Mycobacterium tuberculosis H37Rv isocitrate lyase expressed in Escherichia coli HB101 at 10 umol/L
Settings: not given
How it was run: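 Isocitrate lyase assayed per Dixon–Kornberg in 96-well format. Buffer: 50 mmol/L KH2PO4, 4 mmol/L MgCl2, 4 mmol/L phenylhydrazine, 12 mmol/L cysteine, pH 7.0. Glyoxylate phenylhydrazone read at 324 nm. Compounds added in DMSO, with DMSO-alone inhibition subtracted.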

First: O=C(O)CC[N+](=O)[O-]
Second: COc1ccc(Cl)cc1C(=O)Nc1ccc(C(F)(F)F)cc1O
The inhibition of the first is higher: 25% for the first, 2% for the second.

COc1cc(Cl)ccc1-c1nc2ccc(Cl)cc2o1 and COc1ccc(Cl)cc1-c1nc2cc(Br)ccc2o1 are the same in inhibition: 0% for the first, 0% for the second.

Compared with COc1ccc(Cl)cc1C(=O)Nc1cc(Cl)c(Cl)cc1OC(=O)c1cc(Cl)ccc1OC, COc1cc(Cl)ccc1C(=S)Nc1ccc(C(F)(F)F)cc1O is higher in inhibition: 3% for the first, 23% for the second.

Test system: HepG2
Assay: Cytotoxicity against human HepG2 cells after 24 hrs by CellTiter-96 cell viability assay
Assay type: functional, cell-based
Settings: HepG2, 24 h
How it was run: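 Hep G2 human hepatic cells (passage 12), 10,000 per well, grown 24 h at 37 °C, 5% CO2 in MEM with 1% glutamine, 10% FBS and 1% nonessential amino acids. Compounds in DMSO at eight increasing concentrations, quadruplicate, 24 h at 37 °C. Kit reagent added, 1.5 h at 37 °C, absorbance 490 nm. IC50 is the concentration reducing viability to 50% of control.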

First: COc1ccc(Cl)cc1C(=O)Nc1ccc(C(F)(F)F)cc1O
Second: COc1cc(Cl)ccc1C(=S)Nc1ccc(C(F)(F)F)cc1O
The IC50 of the first is 1.6-fold higher: 4.91 µM for the first, 3.14 µM for the second. The second is the more potent here.

Test system: not listed separately
Assay: Selectivity index, ratio of IC50 for human HepG2 cells to MIC for Mycobacterium tuberculosis 331/88 after 14 days
Assay type: functional
Settings: not given
How it was run: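 Cytotoxicity in Hep G2 cells (passage 12), 10,000 cells/well, in MEM with 10% FBS, 1% glutamine and 1% nonessential amino acids. Cells preincubated 24 h, 37 °C, 5% CO2. Compounds in DMSO at eight concentrations in quadruplicate, 24 h. MTS-type reagent added for 1.5 h, A490 read, IC50 taken at 50% viability. SI = this IC50 over the 14-day M. tuberculosis MIC.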

Going from COc1ccc(Cl)cc1C(=O)Nc1ccc(C(F)(F)F)cc1O to COc1cc(Cl)ccc1C(=S)Nc1ccc(C(F)(F)F)cc1O, the “Selectivity Index” value rises from 0.01 to 0.1.
